According to ChEMBL document CHEMBL1124473, “Synthesis and antiproliferative effects of novel 5'-fluorinated analogues of 5'-deoxy-5'-(methylthio)adenosine” (J Med Chem, 1989):
One block for each compound: values may come before it.

Columns and labels:
L5178Y [1] = assay: Compound was evaluated for its ability to inhibit growth by 50% at 48 hr in L5178Y murine leukemia cells; assay type: functional, cell-based; settings: Mus musculus
L1210 [2] = assay: Compound was evaluated for its ability to inhibit growth by 50% at 48 hr in L1210 murine leukemia cells; assay type: functional, cell-based; settings: Mus musculus, L1210, 48 h
L5178Y [3] = assay: Compound was evaluated for effect on polyamine pools in the L5178Y murine leukemia cell lines by the inhibition of spermine synthase at 200 uM; assay type: functional, Mus musculus
[4] = biological target: T1, S-methyl-5'-thioadenosine phosphorylase (Mus musculus, UniProt Q9CQ65); assay: Compound was evaluated for the inhibition of mouse liver MTA phosphorylase
T1 sequence (Q9CQ65 whole entry): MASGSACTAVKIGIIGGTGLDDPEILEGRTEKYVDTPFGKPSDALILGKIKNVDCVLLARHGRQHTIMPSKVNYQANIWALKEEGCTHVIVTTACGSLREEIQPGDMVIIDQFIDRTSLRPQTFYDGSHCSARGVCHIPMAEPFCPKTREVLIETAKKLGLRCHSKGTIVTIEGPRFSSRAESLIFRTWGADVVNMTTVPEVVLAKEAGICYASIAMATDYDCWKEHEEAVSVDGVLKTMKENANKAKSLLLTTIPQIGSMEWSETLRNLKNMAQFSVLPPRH
How it was run: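 Mouse liver enzyme, partially purified (acid precipitation, 65 °C heat step, DEAE-Sephacel). 0.1 mL reaction: 4 μmol potassium phosphate pH 7.4, 0.1 μmol DTT, 20 μg BSA, 50 nmol MTA, ~2 × 10^5 cpm [methyl-3H]MTA; 10 min, 37 °C. Stopped with charcoal/TCA; [3H]MTRP in supernatant counted by liquid scintillation.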

L5178Y [5] = assay: Compound was evaluated for effect on polyamine pools in the L5178Y murine leukemia cell lines by the inhibition of spermidine synthase at 200 uM; assay type: functional, Mus musculus
L1210 [6] = assay: Compound was evaluated for effect on polyamine pools in the L1210 murine leukemia cell lines by the inhibition of spermidine synthase at 200 uM; assay type: functional, Mus musculus
L1210 [7] = assay: Inhibition of growth of L1210 murine leukemia cell line in percent of control at 200 uM; assay type: functional, Mus musculus; design: scale not given: the % may be the effect or the level left
How it was run: (§1)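 Cultures in RPMI 1640 with 10% Nu Serum IV and HEPES/MOPS buffer, treated at 0 h with the listed concentration from DMSO stock diluted in serum-free medium. Cell number by electronic particle counting after 48 h, expressed as % of untreated control. Average of at least three separate experiments.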

L5178Y [8] = assay: Compound was evaluated for effect on polyamine pools in the L5178Y murine leukemia cell lines by the inhibition of put at 200 uM; assay type: functional, Mus musculus
L1210 [9] = assay: Compound was evaluated for effect on polyamine pools in the L1210 murine leukemia cell lines by the inhibition of spermine synthase at 200 uM; assay type: functional, Mus musculus
L1210 [10] = assay: Compound was evaluated for effect on polyamine pools in the L1210 murine leukemia cell lines by the inhibition of put at 200 uM; assay type: functional, Mus musculus
L5178Y [11] = assay: Inhibition of growth of L5178Y murine leukemia cell line in percent of control at 200 uM; assay type: functional, Mus musculus; design: scale not given: the % may be the effect or the level left; how it was run: as §1
L5178Y [12] = assay: Compound was evaluated for effect on polyamine pools in the L5178Y murine leukemia cell lines by the inhibition of spermidine synthase at 60 uM; assay type: functional, Mus musculus
L1210 [13] = assay: Inhibition of growth of L1210 murine leukemia cell line in percent of control at 600 uM; assay type: functional, Mus musculus; design: scale not given: the % may be the effect or the level left; how it was run: as §1
L5178Y [14] = assay: Inhibition of growth of L5178Y murine leukemia cell line in percent of control at 60 uM; assay type: functional, Mus musculus; design: scale not given: the % may be the effect or the level left; how it was run: as §1
L5178Y [15] = assay: Compound was evaluated for effect on polyamine pools in the L5178Y murine leukemia cell lines by the inhibition of spermine synthase at 60 uM; assay type: functional, Mus musculus
L1210 [16] = assay: Compound was evaluated for effect on polyamine pools in the L1210 murine leukemia cell lines by the inhibition of spermidine synthase at 600 uM; assay type: functional, Mus musculus
L1210 [17] = assay: Compound was evaluated for effect on polyamine pools in the L1210 murine leukemia cell lines by the inhibition of put at 600 uM; assay type: functional, Mus musculus
L1210 [18] = assay: Compound was evaluated for effect on polyamine pools in the L1210 murine leukemia cell lines by the inhibition of spermine synthase at 600 uM; assay type: functional, Mus musculus
L5178Y [19] = assay: Compound was evaluated for effect on polyamine pools in the L5178Y murine leukemia cell lines by the inhibition of put at 60 uM; assay type: functional, Mus musculus

SMILES: Nc1ncnc2c1ncn2C1O[C@H](CI)[C@@H](O)[C@H]1O (stereo not given in full)
IC50 (L5178Y [1]): 2 µM
IC50 (L1210 [2]): 300 µM

IC50 (L1210 [2]): 2 µM
SMILES: CSC(F)[C@H]1OC(n2cnc3c(N)ncnc32)[C@H](O)[C@@H]1O (stereo not given in full)
IC50 (L5178Y [1]): 0.7 µM

Ki [4]: 3.3 µM
IC50 (L1210 [2]): 300 µM
SMILES: Nc1ncnc2c1ncn2C1O[C@H](CSCF)[C@@H](O)[C@H]1O (stereo not given in full)
IC50 (L5178Y [1]): 200 µM
Activity (L5178Y [3]): 1.32 nM (10e6*cells)-1
Activity (L5178Y [5]): 2.47 nM (10e6*cells)-1
Activity (L1210 [6]): 2.93 nM (10e6*cells)-1
Control (L1210 [7]): 67%
Activity (L5178Y [8]): 0.41 nM (10e6*cells)-1
Activity (L1210 [9]): 0.6 nM (10e6*cells)-1
Activity (L1210 [10]): 0.62 nM/10e6
Control (L5178Y [11]): 45%

IC50 (L1210 [2]): 600 µM
SMILES: CSC[C@H]1O[C@@H](n2cnc3c(N)ncnc32)[C@H](O)[C@@H]1O [METHYLTHIOADENOSINE]
Activity (L5178Y [12]): 3.03 nM (10e6*cells)-1
Control (L1210 [13]): 53%
IC50 (L5178Y [1]): 60 µM
Control (L5178Y [14]): 57%
Activity (L5178Y [15]): 0.47 nM (10e6*cells)-1
Activity (L1210 [16]): 1.59 nM (10e6*cells)-1
Activity (L1210 [17]): 3.64 nM (10e6*cells)-1
Activity (L1210 [18]): 0.2 nM (10e6*cells)-1
Activity (L5178Y [19]): 1.24 nM (10e6*cells)-1
